Among the data in ChEMBL document CHEMBL4513216, “Probing the Open Global Health Chemical Diversity Library for Multistage-Active Starting Points for Next-Generation Antimalarials” (ACS Infect Dis, 2020) are cytotoxicity values, retold here.

The data set in a line: Toxicity liver stage against HepG2, at 10uM. Type of data set: cell-based. On the set-up: test concentration 10 uM, cell line HepG2-A16-CD81EGFP. The settings on record: human, HepG2-A16-CD81EGFP cells; read-out: INHIBITION
The gist of the method:
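Uninfected HepG2-A16-CD81EGFP cells, 3 × 10^3 per well, 1536-well, plated on prespotted compound at 10 μM final, parasite-free screening media added to match infected plates; puromycin 10 μM positive, DMSO 0.5% negative; run in parallel with 48 h PbLuc assay at 37 °C, 5% CO2; viability by CellTiter-Glo luminescence, normalized to controls.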
Regarding `C[C@@H]1C(=O)NC[C@H]2CN(Cc3ccsc3)C[C@H]21`, the cytotoxicity at 10 µM worked out at 4.22%.

Take `c1cn2c(n1)CNCC(COCC1CC1)C2` (stereo unspecified): the cytotoxicity at 10 µM turned out to be 17.4%.

For `COc1ccc2c(c1)NC(=O)C2OC(=O)CCc1ccc(F)cc1` (stereo unspecified), the cytotoxicity at 10 µM is -4.71%.

For the compound `Cc1ccc(NC2CCN(C(=O)COc3cccnc3)CC2)nn1`, the cytotoxicity at 10 µM came out at 1.3%.

In the case of `CCc1ccc2nc(-c3cnn(C)c3)cc(C(=O)N3CCOCC3)c2c1`, the cytotoxicity at 10 µM was -2.96%.

`CC1=Nc2c(c(=O)[nH]n2C2CCCC2)C(c2ccc(C(=O)O)cc2)S1` (stereo unspecified): the cytotoxicity at 10 µM was -10.4%.

`COc1ccc(CNCc2cn(C)nc2C)cc1`: the cytotoxicity at 10 µM is -1.42%.

Regarding `CC(C)C(NC(=O)C1CCCC1)c1cc(O)nc(-c2cccnc2)n1` (stereo unspecified), the cytotoxicity at 10 µM was 9.82%.

Regarding `CCn1cnnc1CNC(=O)N1CCOC(c2ccc(Cl)cc2)C1` (stereo unspecified), the cytotoxicity at 10 µM is 4.13%.

Consider `COCCCN(Cc1cnc(-c2ccccn2)nc1)C1CCN(C)CC1`, for which the cytotoxicity at 10 µM was -0.988%.

For the compound `Cc1nccc(-c2cccc(NCC(=O)N3CCNC3=O)c2)n1`, the cytotoxicity at 10 µM was determined as 1.9%.

`O=C(c1cc(=O)c(OCc2ccccc2F)co1)N1CCSCC1`: the cytotoxicity at 10 µM is -3.82%.

Turning to `Cc1nc2ccc(-n3ncnc3[C@@H]3CCCN3S(C)(=O)=O)cc2s1`, the cytotoxicity at 10 µM was -11.5%.

For the compound `CN(C)C(=O)CN1C[C@H]2CC[C@@H](C1)N(Cc1ccc(Cl)cc1Cl)C2`, the cytotoxicity at 10 µM was -10.2%.

Regarding `CNc1cncc(C2CCCN2S(=O)(=O)c2ccccc2F)n1` (stereo unspecified), the cytotoxicity at 10 µM was -15.1%.

As to `CCc1nc(CN(C)Cc2nnc(-c3cccs3)o2)cs1`, the cytotoxicity at 10 µM stood at 6.37%.

Consider `Cc1nc(C)n(CC2CCCN(CCOc3ccc(C#N)cc3)C2)n1` (stereo unspecified), for which the cytotoxicity at 10 µM was -1.55%.

Consider `COc1ccccc1NC(=O)Cc1c(C)nc2c(c1C)c(=O)[nH]n2C`, for which the cytotoxicity at 10 µM is -1.68%.

For the compound `CC(C)c1noc(-c2ccc(NCC3CCCOC3)nc2)n1` (stereo unspecified), the cytotoxicity at 10 µM is -2.26%.

For `CC(C)(C)c1n[nH]c(C2CN(C(=O)c3cc(C4CC4)on3)CCO2)n1` (stereo unspecified), the cytotoxicity at 10 µM is -15.8%.

As for `COCc1n[nH]c2c1CN(Cc1cccs1)C2`, the cytotoxicity at 10 µM is 3.3%.

In the case of `O=C(O)C1(Cc2ccc(-c3cccs3)cc2)CCNC1` (stereo unspecified), the cytotoxicity at 10 µM was -0.74%.

For `O=C1CN(c2cc(-c3ccccc3F)nc3ccnn23)CCCN1`, the cytotoxicity at 10 µM was determined as 2.77%.

In the case of `COCCCN1C(=O)CC[C@H]2CN(Cc3ncc[nH]3)CC[C@H]21`, the cytotoxicity at 10 µM was -0.462%.

Turning to `Cc1noc([C@@]23CCO[C@@H]2CCN(C(=O)c2c(C)noc2C)C3)n1`, the cytotoxicity at 10 µM was 8.4%.

Consider `CNc1cc(-c2cc(OC)c(OC)c(OC)c2)ncn1`, for which the cytotoxicity at 10 µM is -11.8%.

`Cc1ccc(C(=O)N2CCCC(NC(=O)C(C)C)C2)c(O)c1` (stereo unspecified): the cytotoxicity at 10 µM is -7.84%.

Regarding `Cc1nc(-c2ccc(C(=O)O)cc2)cc(C2CCN(C(C)C)C2)n1` (stereo unspecified), the cytotoxicity at 10 µM amounted to 6.62%.

As to `c1ccc(COc2cccc(CNC3CCc4ncnn4C3)c2)cc1` (stereo unspecified), the cytotoxicity at 10 µM was -13.7%.

As for `O=C(c1cccn1-c1ccc2c(c1)OCCO2)N1CCCC1`, the cytotoxicity at 10 µM is -9.42%.

As to `CN(Cc1ccc(-n2cccn2)cc1)CC1CCCN1c1cccnn1` (stereo unspecified), the cytotoxicity at 10 µM was -3.98%.

Turning to `O=C([C@@H]1C[C@@H]2CCN(C3CCOCC3)C[C@@H]2O1)N1CCOCC1`, the cytotoxicity at 10 µM was found to be 7.34%.

With `CC1(c2ncc(CN3CCN(c4ccccn4)CC3)cn2)CCCCO1` (stereo unspecified), the cytotoxicity at 10 µM was found to be 2.68%.

For the compound `O=C(NC[C@H]1C[C@@H]2CCN1C[C@@H]2CN1CCCC1)c1ccco1`, the cytotoxicity at 10 µM is -3.84%.

Consider `Cc1c(C(=O)OCC2CC(=O)N(c3ccccc3)C2)cnn1C(C)C` (stereo unspecified), for which the cytotoxicity at 10 µM is -3.52%.

For `Cn1ccc(CN2CCC(OCCc3ccccc3)CC2)cc1=O`, the cytotoxicity at 10 µM was -4.43%.

As for `CC(=O)Cn1c(C)cc(=O)c2cc(F)ccc21`, the cytotoxicity at 10 µM is -4.46%.

Turning to `CC(C)n1cc(C(=O)NCCCc2csc(N)n2)cn1`, the cytotoxicity at 10 µM is -4.36%.

As to `CCOc1ccc(C#N)cc1NC(=O)N1CCC(n2cncn2)CC1`, the cytotoxicity at 10 µM came to 20.3%.

On to `Cc1ccccc1-c1cc(CC2(C(=O)O)CCOCC2)on1`, for which the cytotoxicity at 10 µM was -14.1%.

As for `CCN(CC)c1nc(Nc2cccc(C(C)O)c2)nc2ccccc12` (stereo unspecified), the cytotoxicity at 10 µM amounted to 37.6%.

Turning to `CC(C)OCCCNC(=O)CN1C=Nc2ccccc2S1(=O)=O`, the cytotoxicity at 10 µM is -5.44%.

For `CCn1nc(C)c(S(=O)(=O)Nc2ccccc2C(=O)OC)c1C`, the cytotoxicity at 10 µM is -0.678%.

With `O=C1CCCN1Cc1ncn2c1CN(C(=O)Cc1cccs1)CCC2`, the cytotoxicity at 10 µM was determined as 5.26%.

`COCCn1c(CN2CCCCO2)cnc1S(=O)(=O)CC1CCCCC1`: the cytotoxicity at 10 µM is -6.58%.

Regarding `CSc1sc(NC(=O)Cc2c(C)nc(C)[nH]c2=O)nc1C`, the cytotoxicity at 10 µM is -1.29%.

Consider `O=C(NCCc1nnc2n1CCC2)NCC1(c2ccc(F)cc2)CC1`, for which the cytotoxicity at 10 µM is -2.23%.

With `CCc1cc(NCc2cc(CC(C)C)on2)n2nccc2n1`, the cytotoxicity at 10 µM stood at 3.59%.

As for `Cn1ncc2c1CCCC2NCc1cc(Br)cs1` (stereo unspecified), the cytotoxicity at 10 µM is -0.481%.

Take `Cc1nc(CN2CCO[C@H]3CN(C(=O)c4cscn4)C[C@H]32)cs1`: the cytotoxicity at 10 µM is -128%.

For `Cc1cccc(CN2CC3(CCN(S(=O)(=O)C4CC4)CC3)OCC2=O)n1`, the cytotoxicity at 10 µM is -3.27%.

Turning to `Cc1cnc(C(=O)N2CCC3(CCN3Cc3ccc(F)cc3)C2)cn1` (stereo unspecified), the cytotoxicity at 10 µM is -104%.

For `CCS(=O)(=O)N1CCc2c(COCCN(C)C)cncc2C1`, the cytotoxicity at 10 µM is -104%.

For `COc1cc(CNCc2ccnc(N3CCCC3)c2)cc(OC)c1`, the cytotoxicity at 10 µM was 8.8%.

As to `CCCNC(=O)c1nn(CC)cc1NC(=O)c1cn(C)nc1C`, the cytotoxicity at 10 µM is -5.63%.

For `Nc1cc(-c2nccnc2N2CCCC2)c2cc[nH]c2n1`, the cytotoxicity at 10 µM was determined as 13.6%.

For `CNC(=O)C(C)CN(C)C(=O)Nc1ccc(F)c(-n2cccc2)c1` (stereo unspecified), the cytotoxicity at 10 µM was -2.07%.

For the compound `CC(C)CCN1CCN(C(=O)c2cnccn2)CC1`, the cytotoxicity at 10 µM was 0.365%.

As to `COCC1c2c(cnn2CC2CC2)CCN1Cc1ccc(OC)cc1` (stereo unspecified), the cytotoxicity at 10 µM stood at 83.3%.

As to `Cc1noc(C(C)N2CCN(CC(=O)N3CCOCC3)CC2)n1` (stereo unspecified), the cytotoxicity at 10 µM was -8.41%.

Turning to `COCCn1c(-c2cccc(OC)c2)cnc1NC(=O)NC(C)C`, the cytotoxicity at 10 µM is 4.04%.

On to `O=C(c1cn(-c2cc(N3CCSCC3)ncn2)cn1)N1CCOCC1`, for which the cytotoxicity at 10 µM turned out to be 14.9%.

Consider `CCCc1nc(C(=O)N2C[C@H](CO)C[C@H](CN3CCOCC3)C2)cs1`, for which the cytotoxicity at 10 µM came out at 3.79%.

Take `O=C(c1cc(C2CC2)nc2onc(-c3ccccc3)c12)N1CC[C@H](O)C1`: the cytotoxicity at 10 µM is -40.4%.

For `CCC(NC(=O)NCc1ccoc1C)c1c(C)nn(C)c1C` (stereo unspecified), the cytotoxicity at 10 µM was -1.44%.

Take `CCc1ccc(CN2CCN(C(=O)C(C)C)[C@@H]3CS(=O)(=O)C[C@@H]32)cc1`: the cytotoxicity at 10 µM was determined as 2.11%.

For `CS(=O)(=O)CCC(=O)NC1(c2cccc(Br)c2)CC1`, the cytotoxicity at 10 µM was -11.1%.

`CN(C)C(=O)CNC(=O)c1ccc2c(-c3nccs3)noc2c1`: the cytotoxicity at 10 µM came to 7.19%.

Consider `Cn1c(C(=O)NC(Cc2ccsc2)c2cccnc2)cc(=O)n(C)c1=O` (stereo unspecified), for which the cytotoxicity at 10 µM worked out at 2.61%.

As for `Cc1ccc2c(n1)N(CC1CC1)CCN(C(=O)NC1CC1)C2`, the cytotoxicity at 10 µM is -3.09%.

As to `CS(=O)(=O)NCCC(=O)N1CCC(Cc2ccc(CO)cc2)C1` (stereo unspecified), the cytotoxicity at 10 µM was -5.77%.

For `Cn1cc2ncn([C@H]3CCN(Cc4ccccc4)C3)c(=O)c2n1`, the cytotoxicity at 10 µM is 2.89%.

As for `CCN(C)CCNC(=O)Cc1nc(-c2ccco2)oc1C`, the cytotoxicity at 10 µM was -12.5%.

Turning to `O=C(Cc1ccc2c(c1)CCC2)N1CCCC1Cn1cccn1` (stereo unspecified), the cytotoxicity at 10 µM was -139%.

Turning to `N#Cc1ccc(C(=O)O)nc1C=Cc1cccc(Br)c1`, the cytotoxicity at 10 µM came out at 5.09%.

For `COCc1cc(N(C)CCC(O)c2ccccc2)n2nccc2n1` (stereo unspecified), the cytotoxicity at 10 µM was -2.49%.

Regarding `O=C(NCCCn1cncn1)c1ccc(-c2ccco2)[nH]c1=O`, the cytotoxicity at 10 µM is 2.87%.

With `CCCNC(=O)COc1cc(C)c2c(C)nn(-c3ccc(C)cc3)c2n1`, the cytotoxicity at 10 µM is -0.217%.

With `Cc1nc(CNC(=O)C(C)(C)c2ccc(F)cc2)no1`, the cytotoxicity at 10 µM was 6.08%.

In the case of `Cc1ncc2c(n1)CCCC2NC(=O)c1ccccc1C(=O)O` (stereo unspecified), the cytotoxicity at 10 µM is -11.7%.

Turning to `Cc1noc(C)c1CCCNC(=O)C1CCN(C(=O)C2CC2)CC1`, the cytotoxicity at 10 µM was found to be 1.23%.

`CCN(CC)CCNC(=O)c1nn(CC)cc1Cl`: the cytotoxicity at 10 µM was found to be 2.58%.

Turning to `Cc1cc(CN2CCC3(CC2)COC(COCC2CC2)C3)no1` (stereo unspecified), the cytotoxicity at 10 µM was -107%.

For the compound `CCc1ncncc1C(=O)NCCNc1ncnc2sccc12`, the cytotoxicity at 10 µM is -5.68%.

Turning to `CC(=O)c1c(F)cccc1NCC(O)C1CC1` (stereo unspecified), the cytotoxicity at 10 µM came to 13.4%.

On to `COCCCNC(=O)N1CCC(CNC(=O)c2cnn(C)c2)CC1`, for which the cytotoxicity at 10 µM was -1.3%.

In the case of `O=C(c1ccc(Cn2cc(Br)cn2)cc1)N1CCOCC1`, the cytotoxicity at 10 µM was -13.6%.

Regarding `Cc1ccc(-c2nc(CN3CCn4c(C)nnc4C3)co2)cc1`, the cytotoxicity at 10 µM is -8.03%.

`COCC(=O)N1CC[C@@H]2O[C@H](COCc3ccncc3)CC[C@@H]21`: the cytotoxicity at 10 µM amounted to 2.6%.

Regarding `O=C(N1CCCC1)N1CCC(c2nccn2Cc2cscn2)CC1`, the cytotoxicity at 10 µM was determined as 4.8%.

As for `CCS(=O)(=O)N(C)C1CCN(C(=O)c2ccc(Cl)cc2)CC1`, the cytotoxicity at 10 µM was -5.87%.

Regarding `Cc1cncc(C2CCN(C(=O)CCc3ccnn3C)CC2)n1`, the cytotoxicity at 10 µM was -28.8%.

With `CCN(CC1CCCO1)C(=O)Nc1cc(OC)c(OC)cc1C` (stereo unspecified), the cytotoxicity at 10 µM was -10.9%.

On to `Cc1nc(-c2cc(C(=O)NC(C)(C(=O)O)C(C)C)co2)cs1` (stereo unspecified), for which the cytotoxicity at 10 µM was 1.84%.

For `Cc1nc(NC2CCN(C(=O)C3CC3)CC2)c2cnn(C)c2n1`, the cytotoxicity at 10 µM is -2.13%.

In the case of `CCS(=O)(=O)N1CCC2(CC(=O)N(c3cccc(C)c3)C2)C1` (stereo unspecified), the cytotoxicity at 10 µM was -7.79%.
